Reference: PMC6383364 (ACS chemical biology, 2019)

Legend:
[1] = assay type: in vivo; conditions: rat; for CSF AUC0–7 / CSF Cmax / Brain AUC0–7 / Brain Cmax: after BIA 10–2474 (1) 10 mg/kg p.o.; for Plasma AUC0–7: after BIA 10–2474 (1) 10 mg/kg p.o. in 0.5% methylcellulose; for Brain AUC0–7 / Brain Cmax: not corrected for binding to tissues
In short: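 Rats were dosed orally at 10 mg/kg in 0.5% methylcellulose. The parent compound and its metabolites were quantified in plasma, brain and CSF. Cmax and AUC0–7 were derived for each analyte.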

[2] = system: ALDHs; experiment: ABPP reactivity with ALDHs in human cells; assay type: cell-based; conditions: N-methyl compounds
[3] = biological target: ALDH9A1 (Homo sapiens, UniProt P49189); experiment: isoTOP-ABPP cysteine reactivity in SW620 cells: ALDH9A1; assay type: cell-based; conditions: 10 µM, 1 h
In short: (§1)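 SW620 cells were treated with test compound (10 μM, 1 h; light) or DMSO (heavy). Cysteine reactivity was then profiled globally by isoTOP-ABPP using an alkynylated iodoacetamide probe (IA-alkyne). Heavy/light ratios for quantified cysteines were averaged across four independent biological replicates.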

[4] = system: ~50–55 kDa protein; experiment: Gel-based CC-ABPP in CCF-STTG1 human astrocytoma cells; assay type: cell-based; conditions: pre-treatment 10 µM, 1 h, then probes 7 and 8
In short: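 CCF-STTG1 human astrocytoma cells were pretreated in situ with DMSO or the parent test compound (10 μM, 1 h), then given the matching alkyne probe (1 μM, 1 h). Probe-labelled proteins were conjugated by CuAAC to a rhodamine-azide reporter, resolved by SDS-PAGE and detected by in-gel fluorescence scanning.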

[5] = biological target: T1, ALDH2 (Homo sapiens, UniProt P05091); experiment: LC-MS characterisation of the adduct with ALDH2 from treated HEK293T cells; assay type: cell-based; conditions: HEK293T cells expressing FLAG-tagged WT-ALDH2, 10 µM, 1 h; LC-MS-based proteomics
T1 sequence (P05091 18-517): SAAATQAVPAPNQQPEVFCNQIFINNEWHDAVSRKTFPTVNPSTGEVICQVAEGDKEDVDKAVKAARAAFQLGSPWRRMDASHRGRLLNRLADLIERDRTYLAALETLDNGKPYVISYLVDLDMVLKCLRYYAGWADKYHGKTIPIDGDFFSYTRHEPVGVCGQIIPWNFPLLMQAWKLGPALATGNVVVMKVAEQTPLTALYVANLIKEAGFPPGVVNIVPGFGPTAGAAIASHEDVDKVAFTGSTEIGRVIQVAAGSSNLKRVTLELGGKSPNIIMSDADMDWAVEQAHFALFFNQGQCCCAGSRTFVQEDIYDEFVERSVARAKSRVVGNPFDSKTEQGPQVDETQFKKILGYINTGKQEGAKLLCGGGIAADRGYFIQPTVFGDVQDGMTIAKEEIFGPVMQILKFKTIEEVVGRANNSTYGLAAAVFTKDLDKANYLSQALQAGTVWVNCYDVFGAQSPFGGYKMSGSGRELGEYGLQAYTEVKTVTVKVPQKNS

[6] = biological target: T1, ALDH2; experiment: isoTOP-ABPP cysteine reactivity in SW620 cells: ALDH2; assay type: cell-based; conditions: 10 µM, 1 h
In short: as §1

[7] = biological target: T2, ALDH5A1 (Homo sapiens, UniProt P51649); experiment: isoTOP-ABPP cysteine reactivity in SW620 cells: ALDH5A1; assay type: cell-based; conditions: 10 µM, 1 h, Table S2
T2 sequence (P51649 48-535): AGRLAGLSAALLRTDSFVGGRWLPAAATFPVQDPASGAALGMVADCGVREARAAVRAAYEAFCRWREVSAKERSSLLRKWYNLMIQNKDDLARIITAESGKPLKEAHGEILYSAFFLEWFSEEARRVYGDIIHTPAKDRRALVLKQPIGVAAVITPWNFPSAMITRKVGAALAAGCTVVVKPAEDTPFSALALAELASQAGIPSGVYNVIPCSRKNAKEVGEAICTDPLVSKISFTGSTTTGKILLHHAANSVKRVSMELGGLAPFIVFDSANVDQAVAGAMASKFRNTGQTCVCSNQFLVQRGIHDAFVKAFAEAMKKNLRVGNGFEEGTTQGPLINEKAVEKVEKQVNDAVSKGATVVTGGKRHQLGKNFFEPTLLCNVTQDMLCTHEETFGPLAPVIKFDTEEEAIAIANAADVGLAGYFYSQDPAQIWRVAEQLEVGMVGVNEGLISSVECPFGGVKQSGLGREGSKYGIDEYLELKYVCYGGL
In short: as §1

[8] = biological target: T1, ALDH2; experiment: Quantitative MS-based CC-ABPP and Western blot in CCF-STTG1 cells: ALDH2; assay type: cell-based; conditions: pre-treatment 10 µM, 1 h, then corresponding probe 7 or 8
In short: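 CCF-STTG1 cells were grown in isotopically heavy or light amino-acid media. Cells received DMSO (heavy) or test compound (light; 10 μM, 1 h), followed by the corresponding clickable probe (1 μM, 1 h). Heavy/light protein ratios were averaged from quantified peptides across two independent biological replicates. Streptavidin-enriched fractions, with or without parent pretreatment, were immunoblotted with anti-ALDH2.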

ALDH9A1, sequence (P49189 whole entry): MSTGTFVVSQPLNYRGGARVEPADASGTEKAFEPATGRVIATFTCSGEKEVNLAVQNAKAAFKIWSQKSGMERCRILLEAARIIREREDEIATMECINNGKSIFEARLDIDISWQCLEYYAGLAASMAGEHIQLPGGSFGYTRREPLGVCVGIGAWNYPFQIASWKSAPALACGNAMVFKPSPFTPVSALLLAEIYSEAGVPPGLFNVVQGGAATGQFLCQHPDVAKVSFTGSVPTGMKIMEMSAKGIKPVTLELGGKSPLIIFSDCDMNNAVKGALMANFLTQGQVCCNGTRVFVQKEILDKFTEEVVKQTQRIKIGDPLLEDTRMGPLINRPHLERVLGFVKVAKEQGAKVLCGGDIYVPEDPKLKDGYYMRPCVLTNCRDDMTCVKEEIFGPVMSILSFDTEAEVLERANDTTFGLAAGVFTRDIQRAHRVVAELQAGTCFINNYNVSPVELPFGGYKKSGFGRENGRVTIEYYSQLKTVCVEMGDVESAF

Structure (SMILES)	CSF AUC0–7 [1] [ng·h/mL]	CSF Cmax [1] [ng/mL]	Plasma AUC0–7 [1] [ng·h/mL]	Brain AUC0–7 [1] [ng·h/mL]	Brain Cmax [1] [ng/mL]	Reaction with ALDHs [2]	IA-alkyne reactivity of C288 of ALDH9A1 [3]	Blockade of probe labelling of ~50–55 kDa protein [4]	Adduct with C319 on ALDH2 [5]	IA-alkyne reactivity of C319 of ALDH2 [6]	IA-alkyne reactivity of other cysteine (C386) of ALDH2 [6]	IA-alkyne reactivity of C340 of ALDH5A1 [7]	Blockade of probe enrichment of ALDH2 (Western blotting) [8]
CN(C(=O)n1cnc(-c2cccnc2)c1)C1CCCCC1 [compound 2]	113	36.2	306	185	252								
CN(C(=O)n1cnc(-c2ccc[n+]([O-])c2)c1)C1CCCCC1 [BIA 10–2474 (1)]	4000	1300	13800	2480	939	fail to react							
O=C(NC1CCCCC1)n1cnc(-c2ccc[n+]([O-])c2)c1 [compound 3]	15.6	5.03	323	11.8	4.57		blocked	blocked	S-thiocarbamate adduct	blocked	unperturbed	unchanged	blockade
